Test results: ChEMBL document CHEMBL1155302, “Crystal structure, antitumour and antimetastatic activities of disubstituted fused 1,2,4-triazinones” (Bioorg Med Chem Lett, 2009)

Legend:
RPMI-8226 [1] = test: Antitumor activity against human RPMI8226 cells assessed as cell viability at 50 uM after 24 hrs by MTT assay relative to control; format: functional; details: RPMI-8226, 24 h, read-out: Activity
In short: (§1)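 RPMI 8226 peripheral blood myeloma cells were treated with 1, 50 or 100 µM compound (DMSO stock diluted into medium) for 24 h. Viability was measured by MTT reduction (SDI test), with solubilized formazan read at 570 nm. Results are % of medium-alone control, mean SD of at least three independent measurements.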

RPMI-8226 [2] = test: Antitumor activity against human RPMI8226 cells assessed as cell viability at 100 uM after 24 hrs by MTT assay relative to control; format: functional; details: RPMI-8226, 24 h, read-out: Activity; in short: as §1
[3] = Cytotoxicity against human HSF cells assessed as cell viability at 100 uM after 24 hrs by MTT assay relative to control; format: cell-based; details: read-out: Activity
In short: (§2)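 Primary skin fibroblasts were obtained by trypsinizing a healthy forearm skin fragment and grown in DMEM with 10% FBS, penicillin and streptomycin at 37 °C, 5% CO2. Cells were plated at 1 × 10⁵ per well to confluence, then exposed for 24 h to 1, 50 or 100 µM compound diluted from DMSO. MTT viability was read at 570 nm as % of medium control, mean SD of at least three independent measurements.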

RPMI-8226 [4] = test: Antitumor activity against human RPMI8226 cells assessed as cell viability at 1 uM after 24 hrs by MTT assay relative to control; format: functional; details: RPMI-8226, 24 h, read-out: Activity; in short: as §1
[5] = Antimetastatic activity against human HeLaB cells assessed as inhibition of cell motility at 25 uM after 24 hrs relative to control; format: functional; set-up: scale not given: the % may be the effect or the level left
In short: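 HeLa B cervix carcinoma cells were exposed to 25 µM compound or to culture medium alone for 24 h in a wound-migration (cell motility) assay. Cells migrating into the wound area were scored, and motility was expressed as % of the medium-only control (100%).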

[6] = Cytotoxicity against human HSF cells assessed as cell viability at 1 uM after 24 hrs by MTT assay relative to control; format: cell-based; details: read-out: Activity; in short: as §2
[7] = Cytotoxicity against human HSF cells assessed as cell viability at 50 uM after 24 hrs by MTT assay relative to control; format: cell-based; details: read-out: Activity; in short: as §2

| Structure (SMILES) | viability at 50 µM (RPMI-8226 [1]) [%] | viability at 100 µM (RPMI-8226 [2]) [%] | viability at 24 h, 100 µM [3] [%] | viability at 1 µM (RPMI-8226 [4]) [%] | Activity [5] [%] | viability at 24 h, 1 µM [6] [%] | viability at 24 h, 50 µM [7] [%] |
| --- | --- | --- | --- | --- | --- | --- | --- |
| O=c1c(-c2ccccc2)nnc2n1CCN2c1ccccc1Cl | 103 | 101 | 104 | 103 | 59 | 108 | 104 |
| COc1ccc(N2CCn3c2nnc(-c2ccccc2)c3=O)cc1 | 57 | 43 | 73 | 106 | 59 | 88 | 64 |
| O=c1c(-c2ccccc2)nnc2n1CCN2c1cc(Cl)ccc1Cl | 43 | 41 | 17 | 109 | 103 | 87 | 31 |
| O=c1c(-c2ccccc2)nnc2n1CCN2c1cccc(Cl)c1 | 70 | 60 | 88 | 105 | 52 | 108 | 85 |
| O=c1c(-c2ccccc2)nnc2n1CCN2c1ccc(Cl)cc1 | 56 | 39 | 102 | 101 | 50 | 104 | 96 |
| O=c1c(-c2ccccc2)nnc2n1CCN2c1ccc(Cl)c(Cl)c1 | 69 | 58 | 47 | 108 | 90 | 93 | 48 |
| Cc1cccc(N2CCn3c2nnc(-c2ccccc2)c3=O)c1 | 79 | 71 | 88 | 107 | 68 | 100 | 94 |
